15 compounds from ChEMBL document CHEMBL1121886, “Synthesis and antineoplastic activity of mitosene analogues of the mitomycins” (J Med Chem, 1981) can be followed below.

Data set [1] relates to L1210. Put plainly: Median survival time against L1210 murine leukemia at 1.5 mg/kg in mice when compared with control. The format is functional, Mus musculus. In a few lines: (§1)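 BDF₁ female mice received 10⁶ L1210 ascites cells, then a single injection on day 1 in distilled water containing Tween 80, six mice per dose. The control group had 36 mice. Median survival time is in days; % T/C = MST treated/MST control × 100, with 125 taken as significant. Weight change is the average weight difference between treated and control groups.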

The nature of data set [2]: (§2) Average change in weight between treated and control groups at 12 mg/kg in mice infected with L1210 leukemia cells. The format is functional, Mus musculus. In a few lines:
(§3)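 L1210 ascites cells (10⁶) were implanted into BDF₁ female mice. Six mice per dose received a single injection on day 1 in distilled water containing Tween 80; the control group had 36 mice. Survivors were counted on days 5 and 30. %T/C = MST (days) treated/control × 100, with 125 as significant. Weight change is the average weight difference between treated and control groups.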

For data set [3], the system named is L1210. Put plainly: Median survival time against L1210 murine leukemia at 6 mg/kg in mice when compared with control. The format is functional, Mus musculus. In outline: as §1
Data set [4] concerns L1210. Put plainly: Average change in weight between treated and control groups at 1.5 mg/kg in mice infected with L1210 leukemia cells. It is filed as functional, Mus musculus. In outline:
as §3

In data set [5] the test system is L1210. As to the kind of experiment: Average change in weight between treated and control groups at 6 mg/kg in mice infected with L1210 leukemia cells. It is filed as functional, Mus musculus. In a few lines:
as §3

The test system of data set [6] is L1210. As to the kind of experiment: Median survival time against L1210 murine leukemia at 3 mg/kg in mice when compared with control. It is filed as functional, Mus musculus. In a few lines:
as §1

The subject of data set [7] is L1210. As to the kind of experiment: Median survival time against L1210 murine leukemia at 12 mg/kg in mice when compared with control. The format is functional, Mus musculus. In outline: as §1
Data set [8] relates to L1210. Put plainly: (§4) Average change in weight between treated and control groups at 3 mg/kg in mice infected with L1210 leukemia cells. It is filed as functional, Mus musculus. In a few lines: as §1
Data set [9] concerns P388. Put plainly: (Percentage) Maximum effect on life span of control group of mice for mytomycin C at its optimal dose. It is filed as functional, Mus musculus. In a few lines:
(§5)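 CDF₁ female mice were implanted with 10⁶ P388 ascites cells and dosed on day 1 only, six mice per dose. There were 10 saline-injected controls, plus a six-mouse mitomycin C group per dose in each experiment. % T/C = median survival treated/control × 100 at optimal dose; MED is the dose giving % T/C 125; TR = optimal dose/MED.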

A short description of data set [10]: (§6) Therapeutic ratio of optimal dose to minimum effective dose(MED). It is filed as ADME. As to conditions: mouse. In a few lines:
(§7)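 P388 ascites cells (10⁶) were implanted in CDF₁ female mice. Six mice per dose were dosed on day 1 only; 10 controls received saline, and mitomycin C reference groups had six mice per dose. %T/C = MST treated/control × 100. The optimal dose gave the maximum %T/C. MED is the dose giving %T/C 125. TR = optimal dose/MED.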

For data set [11], the system named is P388. As to the kind of experiment: Minimum effective dose (MED) against P388 murine leukemia in mice. The format is functional. The following applies: Mus musculus, read-out: MED. In a few lines: as §7
The test system of data set [12] is P388. As to the kind of experiment: Optimal dose effective against P388 murine leukemia in mice. It is filed as functional, Mus musculus. In outline: as §7
The subject of data set [13] is P388. As to the kind of experiment: (Percentage) Maximum effect on life span of mice against P388 murine leukemia when compared with control. The format is functional, Mus musculus. In outline:
as §5

A short description of data set [14]: as §6. The format is ADME. As to conditions: mouse, p388. In outline:
as §5

Data set [15] concerns L1210. Described as §2. The format is functional, Mus musculus. In a few lines:
as §1

Data set [16] has as its system L1210. As to the kind of experiment: Average change in weight between treated and control groups at 24 mg/kg in mice infected with L1210 leukemia cells. The format is functional, Mus musculus. In outline:
as §1

Data set [17] has as its system L1210. Put plainly: Median survival time against L1210 murine leukemia at 24 mg/kg in mice when compared with control. The format is functional, Mus musculus. In outline:
as §1

Data set [18] concerns L1210. Put plainly: Median survival time against L1210 murine leukemia at 24 mg/kg in mice when compared with control; Toxic. It is filed as functional, organism-based. More on the design: dose 24 mg/kg. As to conditions: Mus musculus. In a few lines: as §3
In data set [19] the test system is L1210. The data set is described as §4. It is filed as functional, Mus musculus. In outline:
as §3
This is another data set of the same source.

As a reminder, the T/C is the result in the treated group divided by that in the control group, in per cent. For `CO[C@@]12[C@H](COC(N)=O)C3=C(C(=O)C(C)=C(N)C3=O)N1C[C@@H]1N[C@@H]12` [MITOMYCIN], the T/C is 108% in [1], 124% in data set [3], 122% in data set [6] and 110% in data set [7]. For the same compound, the Average weight change is on record as -5.5 g in [2], -1.2 g in [4], -3.6 g in data set [5] and -2.4 g in data set [8].

`COc1c(C)c(O)c2c(c1O)c(COC(N)=O)c1n2C[C@@H]2[C@H]1N2C` (some centres undefined): the T/C is 181% in data set [9] and 213% in data set [13]. Besides, the selectivity ratio in [10] is 16. For the same compound, in data set [11], the minimal effective dose was found to be 0.8 mg/kg. Further, the Dose in data set [12] came to 12.8 mg/kg.

In the case of `COC1=C(C)C(=O)c2c(c(COC(N)=O)c3n2CCC3OC(=O)c2cccnc2)C1=O` (centres undefined), the results for the T/C in [9] and in [13] were 211% and 128%, respectively. In addition, the selectivity ratio in data set [10] is 1. Also, the minimal effective dose in data set [11] was determined as 6.4 mg/kg. This compound gave a Dose in data set [12] of 6.4 mg/kg.

For `COC1=C(C)C(=O)c2c(c(COC(N)=O)c3n2CCC3)C1=O`, the T/C stood at 183% in [9] and 128% in data set [13]. The selectivity ratio in [14] is 1. For the same compound, the minimal effective dose in [11] was determined as 51.2 mg/kg. The compound also gave a Dose in data set [12] of 51.2 mg/kg.

Turning to `CC1=C(N2CC2)C(=O)c2c(COC(N)=O)c3n(c2C1=O)CCC3OC(N)=O` (centres undefined), the Average weight change in data set [15] is reported as -2.4 g; in [4], -0.6 g; in data set [5] it was -1.6 g; in data set [16] it was -3.2 g; in data set [8], -1.1 g. The T/C in data set [9] amounted to 183%; in data set [1] it was 108%; in data set [3], 114%; in [6] it was 112%; in data set [13] it was 144%; in data set [7], 134%. Moreover, the T/C in data set [17] stood at 138%. Besides, the selectivity ratio in data set [10] turned out to be 64. In [11], the minimal effective dose came out at 0.8 mg/kg. Moreover, in data set [12], the Dose is 51.2 mg/kg.

For `COC1=C(C)C(=O)c2c(c(COC(N)=O)c3n2CCC3O)C1=O` (centres undefined), the T/C in data set [9] amounted to 181%; in [13], 113%. In data set [12], this compound showed a Dose of 6.4 mg/kg.

For the compound `COC1=C(C)C(=O)c2c(c(COC(N)=O)c3n2CC/C3=N\O)C1=O`, the T/C was found to be 181% in [9] and 150% in data set [13]. For the same compound, in [10], the selectivity ratio is 4. For the same compound, in data set [11], the minimal effective dose worked out at 1.6 mg/kg. In [12], this compound displayed a Dose of 6.4 mg/kg.

Regarding `CC(=O)OC1CCn2c3c(c(COC(N)=O)c21)C(=O)C(N1CC1)=C(C)C3=O` (centres undefined), the T/C amounted to 224% in [9] and 122% in [13]. In data set [12], this compound showed a Dose of 6.4 mg/kg.

`COC1=C(C)C(=O)c2c(c(COC(N)=O)c3n2CCC3OC(N)=O)C1=O` (centres undefined): the Average weight change in [15] was -3.4 g; in data set [4], -1.4 g; in data set [5], -1.7 g; in [16], -5.1 g; in data set [19], -3.2 g. In addition, the T/C is 238% in data set [9]; 114% in [1]; “Toxic” in data set [18]; 116% in data set [3]; 118% in [6]; 163% in data set [13]. Further, the T/C in data set [7] worked out at 122%. Further, the selectivity ratio in data set [10] amounted to 16. Besides, the minimal effective dose in data set [11] was determined as 0.4 mg/kg. Moreover, in data set [12], the Dose was 6.4 mg/kg.

In the case of `CNC(=O)OC1CCn2c3c(c(CCl)c21)C(=O)C(OC)=C(C)C3=O` (centres undefined), the T/C in [9] was found to be 222%; in [13], 139%. Moreover, the selectivity ratio in data set [10] was determined as 1. Besides, in data set [11], the minimal effective dose worked out at 12.8 mg/kg. This compound also had a Dose in data set [12] of 12.8 mg/kg.

In the case of `CNC(=O)OC1CCn2c3c(c(COC(N)=O)c21)C(=O)C(OC)=C(C)C3=O` (centres undefined), the T/C in [9] is on record as 228%; in data set [13], 167%. Besides, the minimal effective dose in data set [11] stood at 1.6 mg/kg. The Dose in data set [12] stood at 6.4 mg/kg.

Turning to `COC1=C(C)C(=O)c2c(c(COC(N)=O)c3n2CCC3OC(=O)CCl)C1=O` (centres undefined), the T/C was 224% in [9] and 111% in data set [13]. In addition, in [12], the Dose came out at 6.4 mg/kg.

Turning to `COC1=C(C)C(=O)c2c(c(COC(N)=O)c3n2CCC3OC(=O)C(C)(C)C)C1=O` (centres undefined), the T/C is on record as 183% in [9] and 117% in data set [13]. Besides, the Dose in data set [12] was 51.2 mg/kg.

As to `COC1=C(C)C(=O)c2c(c(COC(N)=O)c3n2CCC3OC(C)=O)C1=O` (centres undefined), the T/C in [9] is on record as 229%; in data set [13], 165%. Also, the selectivity ratio in data set [10] was 8. The minimal effective dose in data set [11] was 0.8 mg/kg. In addition, in [12], the Dose is 6.4 mg/kg.

`COC(=O)OC1CCn2c3c(c(COC(N)=O)c21)C(=O)C(OC)=C(C)C3=O` (centres undefined): the T/C in [9] is 244%; in [13], 150%. Moreover, in [10], the selectivity ratio amounted to 2. The minimal effective dose in data set [11] was found to be 1.6 mg/kg. Also, the Dose in data set [12] turned out to be 3.2 mg/kg.
